The structures appear in SMILES notation. Calls of active or inactive are those of the source. The calls are words filed in the database; no cut-off is given here.

This note sets out measurements from ChEMBL document CHEMBL5036326, “Development of Covalent, Clickable Probes for Adenosine A1 and A3 Receptors” (J Med Chem, 2021).

Data set [1] addresses T1, Adenosine receptor A1 (Homo sapiens, UniProt P30542).
T1 sequence (P30542 whole entry): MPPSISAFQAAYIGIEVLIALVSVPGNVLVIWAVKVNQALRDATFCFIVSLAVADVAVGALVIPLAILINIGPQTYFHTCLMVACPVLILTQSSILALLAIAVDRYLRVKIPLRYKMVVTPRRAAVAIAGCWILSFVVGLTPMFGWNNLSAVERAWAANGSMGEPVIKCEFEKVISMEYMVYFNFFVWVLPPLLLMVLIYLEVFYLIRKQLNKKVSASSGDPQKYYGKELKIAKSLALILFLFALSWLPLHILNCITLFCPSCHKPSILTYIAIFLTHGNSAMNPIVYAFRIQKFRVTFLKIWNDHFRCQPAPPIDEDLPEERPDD
Kind of data set: Antagonist activity at human adenosine A1 receptor expressed in Flp-In-CHO cell membrane assessed as inhibition of forskolin-stimulated cAMP accumulation preincubated for 5 min followed by forskolin stimulation and further incubated for 30 mins in presence of NECA by alphascreen LANCE assay. (cAMP levels reflect the balance of adenylyl cyclase and phosphodiesterase activity.)

For data set [2], the target named is T2, Adenosine receptor A1 (Homo sapiens) (UniProt P30542).
T2 sequence (whole entry): T1 sequence (P30542 whole entry)
Kind of data set: Displacement of [3H] DPCPX from human A1 adenosine receptor expressed in Flp-In-CHO cell membrane at 10 uM incubated for 4 hrs by microbeta scintillation counting method. It counts as cell membranes. In short, it runs like this:
(§1)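 Membranes (15 μg) from hA1R-FlpInCHO cells incubated with competing ligand and about 1 nM [3H]DPCPX for 4 h at 25 °C. Binding buffer: HEPES, glucose, salts, 1 unit/mL ADA, pH 7.4. Filtration, ice-cold 0.9% NaCl washes, then β-counting. Nonspecific binding defined with 1 μM SLV320. Specific binding normalized to binding without competitor.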

For data set [3], the target named is T2, Adenosine receptor A1 (Homo sapiens). The conditions noted are these: Flp-In-CHO, Membrane, filed as antagonist, time 40.0 min.
Data set [4] concerns the target T1, Adenosine receptor A1. The data set can be described thus: Displacement of [3H] DPCPX from human A1 adenosine receptor expressed in Flp-In-CHO cell membrane incubated for 4 hrs by microbeta scintillation counting method. It counts as cell membranes.
Data set [5] is described as follows: Solubility of the compound at 10 uM. It counts as physicochemical.
The target in data set [6] is T2, Adenosine receptor A1 (Homo sapiens). Kind of data set: Displacement of [3H] DPCPX from human A1 adenosine receptor expressed in Flp-In-CHO cell membrane at 1 uM incubated for 4 hrs by microbeta scintillation counting method. It counts as cell membranes. Conditions: filed as antagonist. An outline of the steps: as §1
On the technique in general: Displacement assays read how much labelled ligand stays bound in the presence of the test substance.

Data set [7] has as its target T3, Adenosine receptor A3 (Homo sapiens) (UniProt P0DMS8).
T3 sequence (whole entry): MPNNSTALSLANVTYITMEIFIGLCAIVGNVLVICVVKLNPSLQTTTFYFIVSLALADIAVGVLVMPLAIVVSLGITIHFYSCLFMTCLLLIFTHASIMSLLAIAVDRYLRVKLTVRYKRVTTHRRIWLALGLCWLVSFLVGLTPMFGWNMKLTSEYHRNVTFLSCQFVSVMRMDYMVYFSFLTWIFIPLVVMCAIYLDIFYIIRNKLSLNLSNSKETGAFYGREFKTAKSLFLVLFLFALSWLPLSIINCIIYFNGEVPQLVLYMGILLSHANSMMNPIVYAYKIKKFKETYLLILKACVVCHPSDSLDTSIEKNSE
Conditions: Flp-In-CHO, Membrane, filed as antagonist, time 40.0 min.

The target in data set [8] is T2, Adenosine receptor A1 (Homo sapiens). The conditions noted are these: Flp-In-CHO, Membrane, filed as antagonist, time 40.0 min. This is another data set of the same source.
Data set [9] concerns the target T3, Adenosine receptor A3 (Homo sapiens). The data set can be described thus: Inhibition of CA200645 binding to NanoLuc-fused human Adenosine A3 receptor expressed in HEK293-A cells using furimazine as substrate preincubated for 3 hrs followed by ligand washout and further incubated for 60 mins with CA200645 by NanoBRET assay. In kind it is cell-based. An outline of the steps: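 HEK293A cells transiently transfected (PEI) with N-terminal Nluc-A3R cDNA, assayed 48 h post-transfection. Cells incubated with competing ligands for 3 h in binding buffer, then washed 6 × 20 min. 5 nM CA200645 added for 60 min at room temperature, then 10 μM furimazine (final). BRET read as 610/460 nm emission ratio at 25 °C. Nonspecific binding defined with 1 μM MRS1220.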
For orientation: BRET reads energy transfer from a luciferase to a nearby fluorophore.

The target in data set [10] is T4, Adenosine receptor A3 (Homo sapiens, UniProt P0DMS8).
T4 sequence (P0DMS8 whole entry): T3 sequence (whole entry)
The data set can be described thus: Antagonist activity at human adenosine A3 receptor expressed in Flp-In-CHO cell membrane assessed as inhibition of NECA-induced cAMP accumulation in presence of forskolin measured after 40 mins by alpha screen LANCE assay. It counts as functional, cell membranes.

For data set [11], the target named is T1, Adenosine receptor A1. The data set can be described thus: Displacement of [3H] DPCPX from human adenosine A1 receptor expressed in Flp-In-CHO cell membrane incubated for 3 hrs followed by compound washout and further incubated for 4 hrs with radioligand by microbeta scintillation counting method. In kind it is cell membranes.
The target in data set [12] is T1, Adenosine receptor A1. The data set can be described thus: Antagonist activity at human adenosine A1 receptor expressed in Flp-In-CHO cell membrane assessed as inhibition of NECA-induced cAMP accumulation in presence of forskolin measured after 40 mins by alpha screen LANCE assay. In kind it is functional, cell membranes.
In data set [13] the target is T5, Adenosine receptor A2b (Homo sapiens, UniProt P29275).
T5 sequence (P29275 whole entry): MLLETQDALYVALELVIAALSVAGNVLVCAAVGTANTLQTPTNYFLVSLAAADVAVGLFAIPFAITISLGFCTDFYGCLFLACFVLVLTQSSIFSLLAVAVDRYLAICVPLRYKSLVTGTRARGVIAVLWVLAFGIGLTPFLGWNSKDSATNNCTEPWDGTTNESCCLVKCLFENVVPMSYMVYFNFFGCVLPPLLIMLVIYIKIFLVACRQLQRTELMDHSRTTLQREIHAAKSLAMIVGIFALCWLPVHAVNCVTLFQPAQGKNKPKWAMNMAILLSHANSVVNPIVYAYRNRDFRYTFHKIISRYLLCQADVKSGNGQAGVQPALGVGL
Kind of data set: (§2) Antagonist activity at human adenosine A2B receptor expressed in Flp-In-CHO cell membrane assessed as inhibition of NECA-induced cAMP accumulation in presence of forskolin measured after 40 mins by alpha screen LANCE assay. In kind it is functional. In short, it runs like this:
(§3)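 A2BR-FlpInCHO cells seeded at 30000 cells/well and incubated overnight at 37 °C. Antagonists tested against a submaximal (EC80) NECA concentration; NECA curves run alongside. cAMP response normalized to buffer (0%) and 3 μM forskolin (100%). Affinity derived by fitting NECA–antagonist interaction data to a competitive model. Duplicates, ≥3 experiments.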

In data set [14] the target is T6, Adenosine receptor A2b (Homo sapiens) (UniProt P29275).
T6 sequence (whole entry): T5 sequence (P29275 whole entry)
Described as §2. It counts as functional. The conditions noted are these: filed as antagonist. An outline of the steps:
as §3

Data set [15] deals with T7, Adenosine receptor A2a (Homo sapiens, UniProt P29274). The conditions noted are these: Flp-In-CHO, Membrane, filed as antagonist, time 40.0 min.
For data set [16], the target named is T7, Adenosine receptor A2a. Kind of data set: Antagonist activity at human adenosine A2A receptor expressed in Flp-In-CHO cell membrane assessed as inhibition of NECA-induced cAMP accumulation in presence of forskolin measured after 40 mins by alpha screen LANCE assay. In kind it is functional, cell membranes.

T7 sequence (P29274 whole entry): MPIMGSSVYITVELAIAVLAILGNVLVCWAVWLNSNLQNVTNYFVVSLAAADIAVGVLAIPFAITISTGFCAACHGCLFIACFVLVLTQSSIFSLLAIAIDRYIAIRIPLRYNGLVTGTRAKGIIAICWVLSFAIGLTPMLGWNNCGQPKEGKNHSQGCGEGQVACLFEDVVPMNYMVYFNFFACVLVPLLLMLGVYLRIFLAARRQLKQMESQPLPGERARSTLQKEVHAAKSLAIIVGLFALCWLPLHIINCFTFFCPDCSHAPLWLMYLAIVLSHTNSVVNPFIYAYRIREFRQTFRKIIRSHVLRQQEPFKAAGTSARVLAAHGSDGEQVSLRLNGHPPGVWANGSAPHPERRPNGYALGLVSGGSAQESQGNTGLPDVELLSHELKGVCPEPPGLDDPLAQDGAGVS

Consider `CCCCn1c(=O)c2nc(C3CCCCC3)[nH]c2n(CCCNC(=O)c2ccc(S(=O)(=O)F)cc2)c1=O`, for which the Ki (usually a dissociation constant, usually derived from enzyme kinetics or from competition with a known ligand) in data set [1] worked out at 26 nM; in data set [4], 12.1 nM. Also, in [2], the result was inactive. Further, the pKb (as a rule, the negative decadic logarithm of the Kb, by convention in mol/L) in [3] turned out to be 7.59. Also, the solubility entry in data set [5] is “Insoluble”. Besides, the result in data set [6] was Active.

`C#CCNC(=O)C12CCC(c3nc4c(=O)n(CCCC)c(=O)n(CCCNC(=O)c5ccc(S(=O)(=O)F)cc5)c4[nH]3)(CC1)CC2`: the Ki in [1] amounted to 585 nM; in data set [10] it was 46.8 nM; in data set [11] it was 38.8 nM; in data set [4] it was 26.1 nM; in data set [12] it was 30.9 nM. In addition, the pKb in [7] was determined as 7.33; in data set [3] it was 6.23; in data set [8], 7.51. In addition, the inhibition result in data set [9] (filed as antagonist) was “Active”.

As for `CCCCn1c(=O)c2nc(C34CCC(C(=O)NCCOCCOCCN=[N+]=[N-])(CC3)CC4)[nH]c2n(CCCNC(=O)c2ccc(S(=O)(=O)F)cc2)c1=O`, the Ki in data set [1] is 1.4 nM; in [13] it was 22.9 nM; in data set [10] it was 39.8 nM; in data set [11], 10 nM; in data set [4], 6.1 nM; in data set [12], 3.5 nM. Further, the Ki in data set [16] is 31.6 nM. Further, the pKb came to 7.64 in data set [14]; 7.5 in data set [15]; 7.4 in data set [7]; 8.86 in [3]; 8.45 in [8].

Take `CCCn1c(=O)[nH]c2nc(-c3ccc(S(=O)(=O)N4CCN(c5ccc(Cl)cc5)CC4)cc3)[nH]c2c1=O`: in [13], the Ki is 1.3 nM. Further, in data set [14], the pKb came to 8.87.

For `C#CCCCCNC(=O)C12CCC(c3nc4c(=O)n(CCCC)c(=O)n(CCCNC(=O)c5ccc(S(=O)(=O)F)cc5)c4[nH]3)(CC1)CC2`, the Ki in data set [1] was found to be 0.6 nM; in data set [13] it was 35.4 nM; in data set [10], 43.7 nM; in data set [11], 9.3 nM; in data set [4], 1.6 nM; in data set [12], 3.9 nM. Besides, the inhibition entry in data set [9] (filed as antagonist) is “Active”.

As to `O[C@H]1CC[C@H](Nc2nc(-c3ccccc3)nc3[nH]ccc23)CC1`, the Ki in data set [1] was found to be 0.5 nM; in [4] it was 0.6 nM; in [12], 0.4 nM. The pKb was determined as 9.27 in data set [3] and 9.44 in data set [8].

Consider `CCCCn1c(=O)c2nc(C34CCC(C(=O)OC)(CC3)CC4)[nH]c2n(CCCNC(=O)c2ccc(S(=O)(=O)O)cc2)c1=O`, for which the results for the Ki in data set [1] and in data set [4] were 92 nM and 179 nM, respectively. This compound also registered a pKb in data set [3] of 7.04. Besides, the inhibition entry in data set [9] is “inactive”.

With `CCCCn1c(=O)c2nc(C34CCC(C(=O)NCCCCN=[N+]=[N-])(CC3)CC4)[nH]c2n(CCCNC(=O)c2ccc(S(=O)(=O)F)cc2)c1=O`, the Ki in data set [13] is 26.3 nM; in data set [10] it was 4.9 nM; in data set [16], 166 nM.

On to `CCCCn1c(=O)c2nc(C34CCC(C(=O)NCCCN=[N+]=[N-])(CC3)CC4)[nH]c2n(CCCNC(=O)c2ccc(S(=O)(=O)O)cc2)c1=O`, for which the values for the Ki in data set [1] and in [4] were 87.5 nM and 605 nM, respectively. Moreover, the pKb in data set [3] amounted to 7.06. The inhibition result in data set [9] is “inactive”.

For `CCCCn1c(=O)c2nc(C34CCC(C(=O)OC)(CC3)CC4)[nH]c2n(CCCNC(=O)c2ccc(S(=O)(=O)F)cc2)c1=O`, the Ki in data set [1] worked out at 17.1 nM; in data set [11], 89.3 nM; in data set [4], 17.3 nM. In [3], this compound displayed a pKb of 7.77. Further, the inhibition result in data set [9] (filed as antagonist) was “Active”.

For `CCCCn1c(=O)c2nc(C34CCC(C(=O)NCCCN=[N+]=[N-])(CC3)CC4)[nH]c2n(CCCNC(=O)c2ccc(S(=O)(=O)F)cc2)c1=O`, the Ki in data set [13] came to 79.4 nM; in data set [10] it was 4.2 nM; in data set [16], 38 nM. Further, the inhibition entry in [9] (filed as antagonist) is “Active”.

In the case of `CCCCn1c(=O)c2nc(C34CCC(C(=O)NCCCCCCCCN=[N+]=[N-])(CC3)CC4)[nH]c2n(CCCNC(=O)c2ccc(S(=O)(=O)F)cc2)c1=O`, the Ki in data set [1] is 2.4 nM; in data set [13], 6.7 nM; in [11] it was 16.1 nM; in [4] it was 3.7 nM; in [12] it was 10.2 nM.

With `CCCn1c(=O)c2nc(C34CCC(C(=O)NCCCN=[N+]=[N-])(CC3)CC4)[nH]c2n(CCCNC(=O)c2ccc(S(=O)(=O)F)cc2)c1=O`, the Ki amounted to 0.6 nM in data set [1]; 17.8 nM in data set [13]; 11 nM in data set [10]; 7.8 nM in data set [11]; 3.5 nM in data set [4]; 2.8 nM in [12]. Moreover, in data set [16], the Ki worked out at 26.3 nM. Further, the pKb in data set [14] stood at 7.75; in data set [15], 7.58; in data set [7], 7.96; in [3] it was 9.19; in [8] it was 8.56.

As to `CCCCn1c(=O)c2nc(C34CCC(C(=O)NCCOCCOCCOCCN=[N+]=[N-])(CC3)CC4)[nH]c2n(CCCNC(=O)c2ccc(S(=O)(=O)F)cc2)c1=O`, the results for the Ki in [13], in data set [10] and in data set [16] were 95.5 nM, 8.3 nM and 36.3 nM, respectively.
